Compounds with a hit are over-represented: about 4% of the library has one in this group of screens.
Cl transport mod: modulates chloride dependent transport by human KCC2. Q9H2X9. KCC2 cells, thallium flux FluoZin-2 fluorescence. B-score of Tl+ flux slope (higher = more flux/activation; lower = inhibition) at 10 µM. 2.2% of 190,000 active;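 active = thallium flux slope and its plate-corrected score both differing from the plate sample mean at a set confidence after two filtering rounds, in either direction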;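 also: slope of fluorescence scaled to starting intensity during 10 to 20 s after thallium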
MT stabilize HCS: microtubule stabilizers in HeLa cells | HeLa tubulin immunostaining HCS, 24 h; share of cells brighter than vehicle mean+2SD | % tubulin-high responders, % at 10 µM | 0.83% of 200,000 active;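 active = plate Z-score above 3 for both tubulin-high and condensed-nucleus cell shares, with cell loss under 80%, at 10 µM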;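 also: anti alpha tubulin signal scored within the nucleus-defined area of each cell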
Pf gametocyte: P. falciparum stage V gametocyte viability inhibition; P. falciparum stage V gametocytes, ATP luminescence, 24 h; inhibition, % at 10.9 µM; 0.065% of 150,000 active; AID 743093;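 active = inhibition above the mean plus 3 SD of compounds within the control limits, set per campaign, cut at about 38% in these data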
bCat nuc transl: modulators of beta-catenin nuclear translocation. HeLa beta-catenin nuclear translocation, immunofluorescence imaging. nuclear translocation activity, % at 5 µM. 0.3% of 190,000 active;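 active = nuclear translocation activity above 50% at 5 µM, with a well cell count of 50 or more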;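 also: per-cell ratio of nuclear to cytoplasmic median beta-catenin stain intensity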
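Signal – beta-catenin immunofluorescence imaging with DAPI · Test system – human HeLa cell line · Dosing – 5 µM primary single dose, 0.1% DMSO, 0.02–20 µM confirmation series · Measure – % activation, nuclear-to-cytoplasmic median beta-catenin signal ratio per cell · Incubation – 24 h compound exposure at 37°C, 5% CO2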
WT yeast gro inh: growth inhibition of WT yeast, mitochondrial fusion screen; mitochondrial fusion phenotypic screen, WT strain; AID 1362; inhibition, % at 10 µM; 2.1% of 190,000 active; in the data active = inhibition above about 58%; tested in S. cerevisiae
Numbers stand for hits; 0 = inactive; - = not tested or not shown.

SMILES	Cl transport mod	MT stabilize HCS	Pf gametocyte	bCat nuc transl	WT yeast gro inh
COC(=O)c1ccc(-n2cc(-c3ccc(OC)cc3)[nH]c2=S)cc1	8.8	0	0	-	0
CCN(CC)C(=O)COc1ccc(/C=N/NC(=O)c2cc(-c3ccccc3OC)nc3ccccc23)cc1OC	-	-	0	-	-
COc1ccc(C2C(C#N)=C(N)Oc3cc(O)ccc32)cc1OC (stereo not given)	0	0	0	0	0
O=C(NCc1ccco1)c1cc([N+](=O)[O-])ccc1N1CCCCC1	0	0	-	0	0
CC1=NOC(=O)/C1=C/c1ccc(-c2ccc(Cl)cc2)o1	-	0	-	0	75
COc1cc(NC(=S)NC(=O)c2cc(C)cc(C)c2)ccc1NC(=O)c1cccs1	0	0	-	0	0
CC1(C)CC(=O)C2=C(C1)N=c1s/c(=C/c3ccc(F)c(F)c3)c(=O)n1C2c1ccc(F)cc1 (stereo not given)	-	0	0	0	76
COc1ccc(/C=N\NC(=O)c2c(C)nc3ccc(Br)cn23)cc1	0	20	0	53	0
O=C(NC(=S)NCC1CCCO1)c1ccco1 (stereo not given)	0	0	0	0	0
CC(C)(C)c1cc(=O)n(-c2ccccc2)[nH]1	-	0	0	-	0
O=C1NC(c2ccccc2Cl)Nc2ccccc21 (stereo not given)	-	27	-	0	0
CCOP(=O)(OCC)c1nc(/C=C/c2ccccc2)oc1NCc1ccccc1	0	0	-	0	83
CC1(C)CC(=O)C/C(=N/NC(=O)c2ccc(-c3ccccc3)cc2)C1	-4.7	0	0	0	0
O=C(c1ccc(Br)cc1)c1cc([N+](=O)[O-])ccc1N1CCOCC1	0	16.1	0	0	0
COc1ccc(NC(=O)CCOc2ccc(C)cc2)c(OC)c1	-	-	0	-	-
CC(C)Cc1ccc(C(C)C(=O)OCC(=O)c2c[nH]c3ccccc23)cc1 (stereo not given)	-	0	-	0	69.2
CNc1ccc(Br)cc1C(O)c1ccccc1 (stereo not given)	0	-	0	0	-
CCCc1[nH]n(-c2ccc(F)cc2)c(=O)c1C=Nc1cccc(F)c1	0	17	0	0	0
COc1ccc(NC(=O)Nc2cccc([N+](=O)[O-])c2)cc1Cl	0	0	0	0	79.2
Cc1cc(NC(=S)N(CCN2CCCCC2)Cc2ccco2)ccc1Cl	0	0	0	0	0
OCC[C@H]1C[C@@H](O)[C@H](O)[C@@]2(CCCCO2)O1	-	-	0	-	-
CC1=NOC(=O)/C1=C\c1ccc(-c2ccc(Br)cc2C(=O)O)o1	0	0	-	0	0
Cc1cccc2cc(-c3ccccc3)c(-c3ccccc3)c[n+]12	0	0	0	0	72
COc1cccc(CC2(CO)CCCN(Cc3[nH]c4ccc(C)cc4c3C)C2)c1 (stereo not given)	0	0	0	0	81
CCOC(=O)C1=C(C)Nc2sc(C(=O)c3ccc(F)cc3)c(N)c2C1c1ccc(C(=O)OC)cc1 (stereo not given)	0	0	-	0	87
SMILES	Cl transport mod	MT stabilize HCS	Pf gametocyte	bCat nuc transl	WT yeast gro inh
O=C(CSc1nnc2ccccn12)N1CCc2ccccc21	-	0	0	0	0
Cc1nc(NC2=NCN(C3CCCCC3C)CN2)nc2ccccc12 (stereo not given)	0	0	-	0	86.4
COc1ccc(-c2coc3cc4oc(=O)cc(-c5ccccc5)c4cc23)cc1F	0	17	0	148	0
CCOc1ccccc1C1CC(=O)Nc2cc3c(cc21)OCCO3 (stereo not given)	-	0	0	0	0
Cc1ccccc1NC(=S)NCCSc1ccc(Cl)cc1	0	0	0	0	79.7
CC(C)CC(C(=O)NC(C)(C)C)N(Cc1cccs1)C(=O)c1snc(C(N)=O)c1N (stereo not given)	0	0	0	0	0
CC#CC[N+](C)(C)CCCCCCCCCCCC	0	0	0	0	83.3
C[n+]1c2n(c3ccccc31)N=C(c1cc(C(C)(C)C)c(O)c(C(C)(C)C)c1)CS2	0	0	0	0	76
O=C(NC(=S)N1CCCc2ccccc21)c1ccco1	0	0	0	0	0
Cc1ccc(NC(=S)N(CCCN2CCCC2)Cc2cccn2Cc2ccc(Cl)cc2)cc1C	0	0	0	0	76.4
c1ccc(-c2nc(NCc3cccnc3)c3oc4ccccc4c3n2)cc1	0	0	0	0	72.3
CC12C(=O)N(c3ccc(C(=O)N4CCOCC4)cc3)C(=O)C1C1c3ccccc3C2c2ccccc21 (stereo not given)	0	0	0	0	0
CCc1ccc(S(=O)(=O)NCCc2csc(-c3ccccc3)n2)s1	0	0	-	0	0
CCCC1CCC(c2ccc(C(=O)NN)cc2)CC1 (stereo not given)	0	0	0	0	83.8
COc1ccc2c(c1)sc(N)[n+]2Cc1cc(C)cc2cccnc12	0	15	0	114	0

Assay outcomes deposited in PubChem BioAssay by several laboratories.
